Test results as given in ChEMBL document CHEMBL2331122, “Cytotoxic polyketide derivatives from the South China Sea sponge Plakortis simplex” (J Nat Prod, 2013).
Structures can show the parent of a compound that is named as a salt.

What was measured:
HeLa = experiment: Cytotoxicity against human HeLa cells after 72 hrs by MTT assay; format: functional, cell-based
Procedure, shortened: (§1)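 Human tumour cells plated 24 h ahead, then exposed continuously to a range of compound concentrations for 72 h. Viability read by MTT. Adriamycin served as positive control. IC50 is the concentration giving 50% inhibition of control growth. Three independent experiments, each in triplicate.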

Bel-7402 = experiment: Cytotoxicity against human Bel7402 cells after 72 hrs by MTT assay; format: functional, cell-based; conditions: Bel-7402, 72 h; procedure, shortened: as §1
A549 = experiment: Cytotoxicity against human A549 cells after 72 hrs by MTT assay; format: functional, cell-based; conditions: A549, 72 h
Procedure, shortened: (§2)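 Human tumour cells plated 24 h ahead, then exposed continuously to a range of compound concentrations for 72 h. Viability read by MTT. Adriamycin served as positive control. Three independent experiments, each in triplicate.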

K562 = experiment: Cytotoxicity against human K562 cells after 72 hrs by MTT assay; format: functional, cell-based; conditions: K562, 72 h; procedure, shortened: as §2
[1] = target: Hepatocyte growth factor receptor (Homo sapiens) (UniProt P08581); experiment: Inhibition of c-Met (unknown origin) at 10 uM after 60 mins by ELISA relative to control
Procedure, shortened: (§3)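 ELISA tyrosine kinase assay. Compounds added in DMSO (1% v/v), which was also the negative control; SU11274 (1 μM) was the positive control. Reaction run 60 min at 37 °C. pTyr detected by PY99 plus HRP anti-mouse IgG (30 min, 37 °C), developed with OPD/H2O2, read at 490 nm. Percent inhibition calculated.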

[2] = target: Hepatocyte growth factor receptor (Homo sapiens) (UniProt P08581); experiment: Inhibition of c-Met (unknown origin) at 1 uM after 60 mins by ELISA relative to control; procedure, shortened: as §3

Chain of Hepatocyte growth factor receptor (Homo sapiens) (P08581 whole entry): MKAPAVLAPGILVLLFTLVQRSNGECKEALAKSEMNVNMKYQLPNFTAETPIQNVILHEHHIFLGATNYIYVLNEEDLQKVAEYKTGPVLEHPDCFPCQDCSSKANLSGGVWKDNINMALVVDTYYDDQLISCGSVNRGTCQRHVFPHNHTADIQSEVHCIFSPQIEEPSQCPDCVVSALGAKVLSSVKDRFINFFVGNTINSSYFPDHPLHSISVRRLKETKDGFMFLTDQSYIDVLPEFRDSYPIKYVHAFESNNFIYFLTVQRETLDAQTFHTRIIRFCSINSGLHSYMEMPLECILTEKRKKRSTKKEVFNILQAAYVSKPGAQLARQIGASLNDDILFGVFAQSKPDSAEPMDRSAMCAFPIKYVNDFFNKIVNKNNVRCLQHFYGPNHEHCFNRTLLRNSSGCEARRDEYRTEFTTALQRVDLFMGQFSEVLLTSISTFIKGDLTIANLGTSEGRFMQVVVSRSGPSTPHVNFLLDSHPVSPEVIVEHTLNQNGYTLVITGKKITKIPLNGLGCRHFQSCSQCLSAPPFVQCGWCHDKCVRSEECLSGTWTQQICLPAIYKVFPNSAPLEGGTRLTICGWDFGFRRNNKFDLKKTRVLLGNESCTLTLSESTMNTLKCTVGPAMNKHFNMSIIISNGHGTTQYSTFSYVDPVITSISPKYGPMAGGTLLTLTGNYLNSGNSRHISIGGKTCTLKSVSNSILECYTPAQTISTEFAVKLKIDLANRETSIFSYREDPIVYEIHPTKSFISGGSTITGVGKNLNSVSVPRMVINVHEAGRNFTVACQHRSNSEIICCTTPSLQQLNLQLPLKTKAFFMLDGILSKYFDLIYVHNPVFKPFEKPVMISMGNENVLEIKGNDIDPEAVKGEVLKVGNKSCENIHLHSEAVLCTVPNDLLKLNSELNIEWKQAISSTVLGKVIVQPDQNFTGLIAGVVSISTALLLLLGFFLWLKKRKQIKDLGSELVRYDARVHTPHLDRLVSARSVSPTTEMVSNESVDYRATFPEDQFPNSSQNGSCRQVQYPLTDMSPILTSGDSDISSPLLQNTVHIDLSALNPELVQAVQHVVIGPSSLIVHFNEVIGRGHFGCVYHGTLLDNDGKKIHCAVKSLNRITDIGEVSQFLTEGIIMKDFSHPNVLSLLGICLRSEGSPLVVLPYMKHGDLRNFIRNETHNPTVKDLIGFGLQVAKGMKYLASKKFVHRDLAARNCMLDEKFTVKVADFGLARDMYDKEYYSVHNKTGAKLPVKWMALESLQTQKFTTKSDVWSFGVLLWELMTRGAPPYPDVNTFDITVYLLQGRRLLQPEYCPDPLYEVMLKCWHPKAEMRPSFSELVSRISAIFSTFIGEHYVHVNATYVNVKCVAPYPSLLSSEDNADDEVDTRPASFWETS

SMILES	IC50 (HeLa) [µM]	IC50 (Bel-7402) [µM]	IC50 (A549) [µM]	IC50 (K562) [µM]	inhibition [1] [%]	inhibition [2] [%]
CCCC[C@H](CC)C[C@]1(CC)C=C(CC)/C(=C/C(=O)OC)O1	4.2	> 100	> 100	5.3	–	–
CC/C=C/[C@H](CC)C[C@]1(CC)C=C(CC)/C(=C/C(=O)OC)O1	2.6	> 100	> 100	0.8	–	–
COc1cccc2c1C(=O)c1c(O)c3c(c(O)c1C2=O)C[C@@](O)(C(=O)CO)C[C@@H]3O[C@H]1C[C@H](N)[C@H](O)[C@H](C)O1 [DOXORUBICIN HYDROCHLORIDE]	0.6	–	–	–	–	–
CCCCC(C)Cc1cc(CC)c(CC(=O)O)o1 (configuration not stated) [PLAKORSIN D]	> 100	> 100	> 100	> 100	–	–
CCCCC(C)C[C@]1(CC)O[C@H]1[C@]1(CC)C=CC(=O)O1 (some centres not stated) [PLAKORTOXIDE A]	31.5	> 100	> 100	> 50	–	–
CCCCC(CC)C[C@]1(CC)O[C@H]1[C@]1(CC)C=CC(=O)O1 (some centres not stated) [PLAKORTOXIDE B]	> 50	> 100	> 100	> 100	–	–
CCCCC(C)C/C(=C\[C@@]1(CC)OC(=O)C[C@@H]1O)CC (some centres not stated) [SIMPLEXOLIDE B]	4.7	> 100	> 100	2.2	–	–
CCCCC(C)C/C(=C/[C@@]1(CC)OC(=O)C[C@@H]1O)CC (some centres not stated) [SIMPLEXOLIDE E]	31.2	> 100	> 100	49.2	–	–
CC/C=C/[C@H]1C[C@](O)(CC)[C@@H]([C@]2(CC)OC(=O)C[C@@H]2O)[C@@H]1C [SIMPLEXTONE C]	29	> 100	40.4	19.4	57.4	34.3
CCC[C@@H]1[C@@H](C)C[C@](O)(CC)[C@H]1[C@]1(CC)OC(=O)C[C@@H]1O [SIMPLEXTONE D]	> 50	> 100	> 100	> 100	–	–
CCCCC(C)CC(O)(/C=C(/CC)[C@@H](O)CC(=O)OC)CC (some centres not stated) [WOODYLIDE A]	15.5	> 100	29.3	23.8	–	–
CCCCC(CC)CC(O)(/C=C(/CC)[C@@H](O)CC(=O)OC)CC (some centres not stated) [WOODYLIDE B]	15.9	> 100	23.6	20	–	–
